Measurements of several laboratories.
Each line is one published result; the experiments were not run side by side.
Melanocortin receptor 5: Melanocortin receptor 5 (Mus musculus, UniProt P41149)
rep main protease: Replicase polyprotein 1ab, main protease (rep, Severe acute respiratory syndrome-related coronavirus, UniProt P0C6X7)

Structure (SMILES) | target | assay | setting | measurement | value
C[C@@H]1NC(=O)[C@H](CC(N)=O)NC(=O)[C@H](Cc2ccccc2)NC(=O)[C@H](Cc2cccc3ccccc23)NC(=O)[C@H](CCCNC(=N)N)NC(=O)[C@@H]2CCCN2C(=O)[C@H]2CCCN2C(=O)[C@H](Cc2ccccc2)NC1=O | Melanocortin receptor 5 | reporter gene, agonist | – | EC50 | > 100 µM
O=C1c2c(O)cc(O)cc2O[C@H](c2cc(O)c(O)c(O)c2)[C@H]1O | rep main protease | enzyme activity, inhibitor | – | IC50 | 4.58 µM
COc1ccc(-c2nsc(NC(=O)[C@@H]3C[C@H]3C)c2C)cc1 | Metabotropic glutamate receptor 1 (GRM1, Homo sapiens, UniProt Q13255) | calcium signal, antagonist | – | IC50 | 0.0089 µM
[Hg+2] | rep main protease | enzyme activity, inhibitor | – | Ki | 0.5 µM
C[C@@H]1NC(=O)[C@H](CCCN)NC(=O)[C@H](Cc2ccccc2)NC(=O)[C@H](Cc2ccccc2)NC(=O)[C@H](CCCNC(=N)N)NC(=O)[C@@H]2CCCN2C(=O)[C@H]2CCCN2C(=O)[C@H](Cc2ccccc2)NC1=O | Melanocortin receptor 5 | reporter gene, agonist | – | EC50 | > 100 µM
CN[C@]1(c2ccccc2Cl)CCCCC1=O | Ferritin light chain (FTL, Equus caballus, UniProt P02791) | cell-free assay, fluorescence | – | Kd | 42 µM
Clc1cccc(N2CCNCC2)c1Cl | Muscarinic acetylcholine receptor M4 (CHRM4, Homo sapiens, UniProt P08173) | ligand displacement, radioligand | cell membranes | Ki | > 63.1 µM
O=C(O)[C@H]1O[C@@H](Oc2cc3oc(-c4ccccc4)cc(=O)c3c(O)c2O)[C@H](O)[C@@H](O)[C@@H]1O | rep main protease | enzyme activity, inhibitor | – | IC50 | 101 µM
CN1CCC(C(c2ccccc2)c2ccccc2)CC1 | Histamine H1 receptor (HRH1, Homo sapiens, UniProt P35367) | cell-free assay, radioligand | – | Ki | 0.0251 µM
